The source made the active and inactive calls. No cut-off for these calls is given here.
Assays:
[1] = Intrinsic clearance in CD1 mouse liver microsomes at 1 uM by LC-MS/MS analysis; assay type: ADME; settings: read-out: CLH
[2] = target: T1, Histone deacetylase 7 (Homo sapiens) (UniProt Q8WUI4); test: Inhibition of human HDAC7 at 5 uM
T1 sequence (whole entry): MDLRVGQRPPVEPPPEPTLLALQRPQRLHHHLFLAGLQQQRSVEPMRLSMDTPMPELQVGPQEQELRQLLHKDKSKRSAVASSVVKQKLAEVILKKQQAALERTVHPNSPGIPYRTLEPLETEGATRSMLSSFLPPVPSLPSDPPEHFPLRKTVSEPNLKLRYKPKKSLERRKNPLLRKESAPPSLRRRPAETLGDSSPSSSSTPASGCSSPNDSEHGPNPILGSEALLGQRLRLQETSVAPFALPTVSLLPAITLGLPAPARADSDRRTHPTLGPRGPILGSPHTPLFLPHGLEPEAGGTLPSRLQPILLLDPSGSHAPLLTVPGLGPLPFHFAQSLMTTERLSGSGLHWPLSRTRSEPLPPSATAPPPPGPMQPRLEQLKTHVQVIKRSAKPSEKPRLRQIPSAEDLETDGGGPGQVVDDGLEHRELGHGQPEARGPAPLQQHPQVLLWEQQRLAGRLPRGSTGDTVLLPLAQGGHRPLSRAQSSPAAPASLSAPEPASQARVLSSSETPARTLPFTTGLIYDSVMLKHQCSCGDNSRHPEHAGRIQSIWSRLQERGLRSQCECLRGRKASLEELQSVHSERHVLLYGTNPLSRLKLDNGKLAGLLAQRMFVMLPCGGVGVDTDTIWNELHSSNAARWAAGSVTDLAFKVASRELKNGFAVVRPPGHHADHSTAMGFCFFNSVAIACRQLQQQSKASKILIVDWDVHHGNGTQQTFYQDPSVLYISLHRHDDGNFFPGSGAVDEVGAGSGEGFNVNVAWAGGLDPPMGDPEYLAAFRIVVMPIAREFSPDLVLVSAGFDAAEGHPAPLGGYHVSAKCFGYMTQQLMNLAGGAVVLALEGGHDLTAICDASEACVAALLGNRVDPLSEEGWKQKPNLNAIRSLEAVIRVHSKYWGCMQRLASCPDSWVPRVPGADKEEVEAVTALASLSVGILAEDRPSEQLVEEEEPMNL

[3] = Cytotoxicity against human HUVEC cells assessed as cell viability after 72 hrs by CellTiter-Glo assay; assay type: cell-based
Histone deacetylase 1 [4] = target: T2, Histone deacetylase 1 (Homo sapiens, UniProt Q13547); test: Inhibition of recombinant human His-tagged HDAC1 expressed in insect cells preincubated for 10 mins followed by addition of FLUOR DE LYS as fluorescent substrate measured after 1 hr by spectrophotometry
[5] = Intrinsic clearance in human liver microsomes at 1 uM by LC-MS/MS analysis; assay type: ADME; settings: read-out: CLH
[6] = Cytotoxicity against human HeLa cells assessed as cell viability after 72 hrs by CellTiter-Glo assay; assay type: cell-based
[7] = Inhibition of class 1 histone deacetylase in human HeLa cells using FLUOR DE LYS as fluorescent substrate after 4 hrs by spectrophotometry; assay type: cell-based
In short: (§1)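 Cell-based read-outs (parasite growth in erythrocytes; class I HDAC activity in HeLa) were run with multiple repetitions of each assay to limit variability.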

[8] = target: Histone deacetylase 4 (Homo sapiens) (UniProt P56524); test: Inhibition of human HDAC4 at 5 uM
[9] = target: Histone deacetylase 9 (Homo sapiens) (UniProt Q9UKV0); test: Inhibition of human HDAC9 at 5 uM
[10] = Inhibition of HDAC1 in Plasmodium falciparum 3D7 infected in human erythrocytes assessed as histone H4 hyperacetylation at lysine8 residue by western blotting method; assay type: cell-based
In short: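 P. falciparum parasites inside erythrocytes were treated with increasing compound concentrations. Histone H4 lysine 8 acetylation was analysed, and the concentration giving hyperacetylation was expressed as an EC50.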

[11] = Clearance in NMRI mouse plasma 2 mg/kg, iv by LC-MS/MS analysis; assay type: ADME, organism-based
[12] = target: T3, Protein deacetylase HDAC6 (Homo sapiens) (UniProt Q9UBN7); test: Inhibition of human HDAC6 at 5 uM
T3 sequence (whole entry): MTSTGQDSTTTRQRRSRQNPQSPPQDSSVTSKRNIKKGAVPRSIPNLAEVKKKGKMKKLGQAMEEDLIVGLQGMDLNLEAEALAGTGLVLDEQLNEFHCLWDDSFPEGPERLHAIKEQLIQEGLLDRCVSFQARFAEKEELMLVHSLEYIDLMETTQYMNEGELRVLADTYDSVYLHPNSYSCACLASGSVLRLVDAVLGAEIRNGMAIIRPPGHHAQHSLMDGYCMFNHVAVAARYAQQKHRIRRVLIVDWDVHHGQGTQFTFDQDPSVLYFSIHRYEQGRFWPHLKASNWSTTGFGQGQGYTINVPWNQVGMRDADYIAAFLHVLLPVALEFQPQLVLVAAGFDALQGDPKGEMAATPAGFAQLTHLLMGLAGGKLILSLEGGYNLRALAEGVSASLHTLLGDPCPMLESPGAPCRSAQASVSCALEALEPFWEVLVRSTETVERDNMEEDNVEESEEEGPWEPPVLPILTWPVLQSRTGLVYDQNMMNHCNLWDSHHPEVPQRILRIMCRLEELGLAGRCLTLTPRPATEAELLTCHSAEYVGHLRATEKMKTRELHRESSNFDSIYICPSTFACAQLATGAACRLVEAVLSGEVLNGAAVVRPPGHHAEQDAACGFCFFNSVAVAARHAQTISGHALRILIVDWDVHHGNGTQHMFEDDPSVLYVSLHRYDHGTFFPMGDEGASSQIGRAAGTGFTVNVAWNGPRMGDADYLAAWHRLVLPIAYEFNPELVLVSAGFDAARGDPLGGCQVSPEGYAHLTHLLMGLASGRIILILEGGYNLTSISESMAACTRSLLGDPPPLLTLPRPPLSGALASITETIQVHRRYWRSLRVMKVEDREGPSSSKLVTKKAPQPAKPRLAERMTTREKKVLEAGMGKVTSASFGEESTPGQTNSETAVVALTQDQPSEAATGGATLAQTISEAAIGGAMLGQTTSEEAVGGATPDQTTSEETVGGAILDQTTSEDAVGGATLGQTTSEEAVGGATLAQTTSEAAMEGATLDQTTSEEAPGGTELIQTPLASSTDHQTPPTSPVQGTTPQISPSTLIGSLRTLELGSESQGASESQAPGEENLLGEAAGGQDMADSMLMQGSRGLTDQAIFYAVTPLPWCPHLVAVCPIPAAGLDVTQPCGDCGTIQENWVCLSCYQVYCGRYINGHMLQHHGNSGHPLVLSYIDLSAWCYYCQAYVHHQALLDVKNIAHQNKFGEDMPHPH

Plasmodium falciparum = test: Antimalarial activity against Plasmodium falciparum 3D7 infected human erythrocytes assessed as parasite growth inhibition after 72 hrs by spectrophotometry; assay type: functional, organism-based; settings: 3D7, 72 h; in short: as §1
[13] = target: Histone deacetylase 2 (Homo sapiens) (UniProt Q92769); test: Inhibition of human HDAC2 at 5 uM
[14] = target: Histone deacetylase 5 (Homo sapiens) (UniProt Q9UQL6); test: Inhibition of human HDAC5 at 5 uM
Histone deacetylase 3 = Histone deacetylase 3 (Homo sapiens, UniProt O15379); test: Inhibition of human HDAC3
In short: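 HDAC3 was measured within a human HDAC enzyme panel (HDAC1–7 and 9), with concentrations tested up to 5 μM.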

[15] = Intrinsic clearance in Han Wistar rat liver microsomes at 1 uM by LC-MS/MS analysis; assay type: ADME; settings: read-out: CLH
Histone deacetylase 1 [16] = target: T2, Histone deacetylase 1; test: Inhibition of human HDAC1 at 5 uM

T2 sequence (Q13547 whole entry): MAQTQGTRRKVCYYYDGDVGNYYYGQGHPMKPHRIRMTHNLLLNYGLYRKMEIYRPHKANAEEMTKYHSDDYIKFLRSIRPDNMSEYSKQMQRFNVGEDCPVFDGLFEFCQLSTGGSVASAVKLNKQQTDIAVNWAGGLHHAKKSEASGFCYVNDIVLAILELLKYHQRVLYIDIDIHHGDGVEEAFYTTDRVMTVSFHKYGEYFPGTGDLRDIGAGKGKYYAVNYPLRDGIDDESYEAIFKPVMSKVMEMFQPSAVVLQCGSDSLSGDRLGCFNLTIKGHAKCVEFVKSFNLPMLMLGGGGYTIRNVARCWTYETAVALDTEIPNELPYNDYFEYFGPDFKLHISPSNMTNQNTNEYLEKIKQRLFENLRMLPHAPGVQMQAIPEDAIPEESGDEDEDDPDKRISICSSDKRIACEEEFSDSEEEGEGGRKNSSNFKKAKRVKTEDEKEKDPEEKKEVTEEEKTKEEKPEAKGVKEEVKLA
Chain of Histone deacetylase 2 (Homo sapiens) (Q92769 whole entry): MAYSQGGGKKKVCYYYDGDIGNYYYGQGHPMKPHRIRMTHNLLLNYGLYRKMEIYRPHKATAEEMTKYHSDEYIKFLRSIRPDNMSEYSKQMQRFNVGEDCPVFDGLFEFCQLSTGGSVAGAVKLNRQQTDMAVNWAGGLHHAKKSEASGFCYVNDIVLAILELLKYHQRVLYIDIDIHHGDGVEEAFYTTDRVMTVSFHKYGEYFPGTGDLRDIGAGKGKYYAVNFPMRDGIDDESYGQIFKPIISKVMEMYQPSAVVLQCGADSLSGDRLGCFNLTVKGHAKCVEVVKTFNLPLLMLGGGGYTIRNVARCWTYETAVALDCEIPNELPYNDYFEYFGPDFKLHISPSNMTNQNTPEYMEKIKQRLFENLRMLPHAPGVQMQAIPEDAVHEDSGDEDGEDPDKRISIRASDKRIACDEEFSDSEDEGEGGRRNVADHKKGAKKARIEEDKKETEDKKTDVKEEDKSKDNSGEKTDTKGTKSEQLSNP
Chain of Histone deacetylase 4 (Homo sapiens) (P56524 whole entry): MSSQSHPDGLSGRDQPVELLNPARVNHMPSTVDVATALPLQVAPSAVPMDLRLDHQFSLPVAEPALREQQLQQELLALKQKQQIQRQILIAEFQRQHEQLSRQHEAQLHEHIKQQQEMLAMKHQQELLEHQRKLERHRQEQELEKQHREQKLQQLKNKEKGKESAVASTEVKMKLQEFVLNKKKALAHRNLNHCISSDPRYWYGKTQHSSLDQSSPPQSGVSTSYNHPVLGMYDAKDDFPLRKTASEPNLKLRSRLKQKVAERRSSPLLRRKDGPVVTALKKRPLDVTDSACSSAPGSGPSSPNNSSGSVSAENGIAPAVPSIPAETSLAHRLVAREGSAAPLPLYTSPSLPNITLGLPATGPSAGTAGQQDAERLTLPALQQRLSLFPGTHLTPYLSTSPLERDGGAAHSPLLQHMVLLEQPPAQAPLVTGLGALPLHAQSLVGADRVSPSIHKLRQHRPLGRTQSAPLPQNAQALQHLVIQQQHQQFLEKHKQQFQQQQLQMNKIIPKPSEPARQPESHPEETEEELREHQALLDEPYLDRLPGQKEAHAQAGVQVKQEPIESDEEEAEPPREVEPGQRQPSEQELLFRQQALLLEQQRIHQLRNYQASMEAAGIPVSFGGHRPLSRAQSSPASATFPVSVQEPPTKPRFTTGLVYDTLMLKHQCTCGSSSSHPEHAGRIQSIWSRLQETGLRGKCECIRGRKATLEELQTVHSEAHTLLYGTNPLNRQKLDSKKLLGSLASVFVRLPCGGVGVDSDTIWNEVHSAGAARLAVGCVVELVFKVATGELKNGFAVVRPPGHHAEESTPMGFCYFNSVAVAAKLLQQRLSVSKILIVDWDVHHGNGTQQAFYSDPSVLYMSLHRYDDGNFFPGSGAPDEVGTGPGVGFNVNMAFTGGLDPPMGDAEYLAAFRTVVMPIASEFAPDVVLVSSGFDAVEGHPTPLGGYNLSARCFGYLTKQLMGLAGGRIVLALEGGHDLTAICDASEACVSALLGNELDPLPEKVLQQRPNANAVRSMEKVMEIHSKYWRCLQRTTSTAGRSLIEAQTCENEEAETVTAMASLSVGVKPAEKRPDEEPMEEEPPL
Chain of Histone deacetylase 3 (O15379 whole entry): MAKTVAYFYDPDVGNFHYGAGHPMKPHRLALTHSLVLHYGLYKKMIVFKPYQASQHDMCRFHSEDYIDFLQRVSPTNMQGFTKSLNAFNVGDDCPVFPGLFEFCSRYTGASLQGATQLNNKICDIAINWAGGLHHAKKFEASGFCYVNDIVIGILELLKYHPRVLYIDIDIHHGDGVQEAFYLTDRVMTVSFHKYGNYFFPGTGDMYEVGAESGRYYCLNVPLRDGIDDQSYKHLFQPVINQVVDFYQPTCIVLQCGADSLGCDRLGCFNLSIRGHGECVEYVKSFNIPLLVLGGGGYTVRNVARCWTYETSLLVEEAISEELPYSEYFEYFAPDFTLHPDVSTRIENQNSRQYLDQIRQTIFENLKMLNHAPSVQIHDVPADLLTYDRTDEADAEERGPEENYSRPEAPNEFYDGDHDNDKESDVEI
Chain of Histone deacetylase 9 (Homo sapiens) (Q9UKV0 whole entry): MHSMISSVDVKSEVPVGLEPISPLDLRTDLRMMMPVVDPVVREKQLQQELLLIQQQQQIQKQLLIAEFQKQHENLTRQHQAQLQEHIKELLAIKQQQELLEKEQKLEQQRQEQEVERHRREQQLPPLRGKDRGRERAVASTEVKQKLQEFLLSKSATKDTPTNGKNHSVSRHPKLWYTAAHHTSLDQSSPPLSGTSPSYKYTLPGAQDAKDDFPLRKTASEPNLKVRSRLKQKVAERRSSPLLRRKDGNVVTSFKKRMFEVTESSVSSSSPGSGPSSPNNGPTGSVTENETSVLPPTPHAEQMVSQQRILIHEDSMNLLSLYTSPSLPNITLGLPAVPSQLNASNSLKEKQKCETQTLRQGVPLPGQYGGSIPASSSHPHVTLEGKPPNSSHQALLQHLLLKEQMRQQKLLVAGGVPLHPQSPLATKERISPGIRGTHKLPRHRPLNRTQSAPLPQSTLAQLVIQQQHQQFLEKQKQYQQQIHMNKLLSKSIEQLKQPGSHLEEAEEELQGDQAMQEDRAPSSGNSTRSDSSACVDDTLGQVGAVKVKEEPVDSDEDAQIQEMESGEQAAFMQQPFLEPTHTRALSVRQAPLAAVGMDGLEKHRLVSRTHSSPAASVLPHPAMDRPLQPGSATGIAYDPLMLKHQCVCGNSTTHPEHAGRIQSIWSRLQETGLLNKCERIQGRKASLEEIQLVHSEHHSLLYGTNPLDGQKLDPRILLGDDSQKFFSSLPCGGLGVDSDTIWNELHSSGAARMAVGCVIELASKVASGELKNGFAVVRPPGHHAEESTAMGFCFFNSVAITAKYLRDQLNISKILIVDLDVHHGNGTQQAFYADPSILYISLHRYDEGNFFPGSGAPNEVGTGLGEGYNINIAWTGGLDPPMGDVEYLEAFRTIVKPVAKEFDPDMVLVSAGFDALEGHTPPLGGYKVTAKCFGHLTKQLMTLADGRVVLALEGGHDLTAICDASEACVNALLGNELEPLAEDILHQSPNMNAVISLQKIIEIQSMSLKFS
Chain of Histone deacetylase 5 (Homo sapiens) (Q9UQL6 whole entry): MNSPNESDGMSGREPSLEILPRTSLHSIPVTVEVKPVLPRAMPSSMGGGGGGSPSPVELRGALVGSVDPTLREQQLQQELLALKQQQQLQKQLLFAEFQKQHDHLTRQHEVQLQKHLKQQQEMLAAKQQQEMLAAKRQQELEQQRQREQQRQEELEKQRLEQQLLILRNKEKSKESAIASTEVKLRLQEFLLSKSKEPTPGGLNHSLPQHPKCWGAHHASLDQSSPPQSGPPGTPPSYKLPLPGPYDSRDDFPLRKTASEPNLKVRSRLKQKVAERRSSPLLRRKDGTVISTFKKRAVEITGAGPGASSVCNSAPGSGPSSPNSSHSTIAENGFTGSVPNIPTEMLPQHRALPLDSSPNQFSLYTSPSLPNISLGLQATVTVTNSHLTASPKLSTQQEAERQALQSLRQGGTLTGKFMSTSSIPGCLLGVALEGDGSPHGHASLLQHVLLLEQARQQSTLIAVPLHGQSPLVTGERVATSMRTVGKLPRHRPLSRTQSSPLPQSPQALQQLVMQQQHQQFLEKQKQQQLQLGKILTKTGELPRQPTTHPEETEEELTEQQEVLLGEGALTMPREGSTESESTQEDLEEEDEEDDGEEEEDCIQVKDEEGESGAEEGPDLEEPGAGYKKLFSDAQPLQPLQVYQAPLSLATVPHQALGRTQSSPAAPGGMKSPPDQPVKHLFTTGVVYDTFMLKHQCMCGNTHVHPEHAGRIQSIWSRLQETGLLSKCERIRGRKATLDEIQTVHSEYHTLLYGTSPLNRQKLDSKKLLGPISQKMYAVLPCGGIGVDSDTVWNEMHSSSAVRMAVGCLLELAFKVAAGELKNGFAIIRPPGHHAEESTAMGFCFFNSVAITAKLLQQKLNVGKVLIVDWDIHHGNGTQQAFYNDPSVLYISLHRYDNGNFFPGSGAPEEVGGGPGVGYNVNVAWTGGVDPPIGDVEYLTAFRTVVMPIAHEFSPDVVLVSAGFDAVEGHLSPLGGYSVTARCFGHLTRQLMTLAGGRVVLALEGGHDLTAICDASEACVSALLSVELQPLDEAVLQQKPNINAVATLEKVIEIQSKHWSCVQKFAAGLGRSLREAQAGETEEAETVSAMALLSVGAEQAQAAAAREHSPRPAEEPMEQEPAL

For CNC(=O)CCCCC[C@H](NC(=O)c1cncs1)c1ncc(-c2ccc(-c3ccn[nH]3)cc2)[nH]1, the microsomal CLint at 1 µM [1] was 12 µL/min/mg, the inhibition [2] was “inactive” and the CC50 at 72 h [3] was > 25000 nM. The IC50 (Histone deacetylase 1 [4]) was 1850 nM, the microsomal CLint at 1 µM [5] was 19 µL/min/mg and the CC50 at 72 h [6] was > 25000 nM. The IC50 [7] was 16600 nM, the inhibition [8] was “inactive” and the inhibition [9] was “inactive”. For the same compound, the EC50 [10] was 350 nM, the clearance [11] was 247 mL/min/kg and the inhibition [12] was “inactive”. The EC50 (Plasmodium falciparum) was 450 nM, the inhibition [13] was “inactive” and the inhibition [14] was “inactive”. For the same compound, the IC50 (Histone deacetylase 3) was 330 nM, the microsomal CLint at 1 µM [15] was 27 µL/min/mg and the inhibition (Histone deacetylase 1 [16]) was “inactive”.

Reference: ChEMBL document CHEMBL3808289, “Discovery of a Selective Series of Inhibitors of Plasmodium falciparum HDACs” (ACS Med Chem Lett, 2016)
